Series [1] has as its system Plasma. The series can be described thus: Anticoagulant activity in citrated rabbit plasma assessed as drug concentration required to double plasma clotting time preincubated for 10 mins at 37 degC by coagulometry. It counts as functional, Oryctolagus cuniculus. In a few lines:
(§1)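 Test compound or DMSO added to citrated rabbit plasma (3.8% sodium citrate, 10:90 v/v) and preincubated 10 min at 37 °C. PT and aPTT clotting times measured on a coagulometer with commercial kits. Activity expressed as the concentration needed to double plasma clotting time (CT2, μM).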

The test system of series [2] is Plasma. The series is described as follows: Anticoagulant activity in citrated rabbit plasma assessed as activated partial thromboplastin time preincubated for 10 mins at 37 degC by coagulometry. The format is functional, Oryctolagus cuniculus. The essentials:
as §1

The nature of series [3]: Cmax in Sprague-Dawley rat at 3 mg/kg, po. It counts as ADME, organism-based. Details: dose 3 mg/kg, route oral. The note with it: in vivo.
Series [4] in a line: Tmax in Sprague-Dawley rat at 3 mg/kg, po. It counts as ADME, organism-based. On the set-up: dose 3 mg/kg, route oral. The note with it: in vivo.
Series [5] can be described thus: Elimination half life in Sprague-Dawley rat at 3 mg/kg, iv. The format is ADME, organism-based. Details: dose 3 mg/kg, route intravenous. The note with it: in vivo, read-out: beta t1/2 (converted). In a few lines: (§2)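 Male Sprague-Dawley rats, 200−220 g, four per group. Vehicle was 5% DMSO + 5% Tween-80 in 90% saline. The reference drug was given in 10% DMSO + 10% Tween-80 + 80% PEG400 (40% solution in saline). Serial retrobulbar vein samples were quantified by LC-MS. Parameters came from noncompartmental analysis of mean plasma concentrations.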

The nature of series [6]: Elimination half life in Sprague-Dawley rat at 3 mg/kg, po. Particulars: in vivo, read-out: beta t1/2 (converted). On the set-up: dose 3 mg/kg, route oral. The format is ADME, organism-based.
A short description of series [7]: AUC (0 to infinity) in Sprague-Dawley rat at 3 mg/kg, iv. Particulars: plasma. The format is ADME, organism-based. Details: time infinity, dose 3 mg/kg, route intravenous. In a few lines:
as §2

The nature of series [8]: AUC (0 to infinity) in Sprague-Dawley rat at 3 mg/kg, po. On the set-up: time infinity, dose 3 mg/kg, route oral. It counts as ADME, organism-based. The note with it: plasma.
A short description of series [9]: Plasma clearance in Sprague-Dawley rat at 3 mg/kg, iv. The format is ADME, organism-based. On the set-up: dose 3 mg/kg, route intravenous. In a few lines:
as §2

A short description of series [10]: Volume of distribution at steady state in Sprague-Dawley rat at 3 mg/kg, iv. It counts as ADME, organism-based. Details: dose 3 mg/kg, route intravenous. The note with it: in vivo, read-out: Vdss. The essentials: as §2
The nature of series [11]: Oral bioavailability in Sprague-Dawley rat at 3 mg/kg. It counts as ADME, organism-based. The note with it: in vivo.
The nature of series [12]: Cmax in Beagle dog at 1 mg/kg, po. Details: dose 1 mg/kg, route oral. The note with it: in vivo. The format is ADME, organism-based, Canis lupus familiaris. The essentials: (§3)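 Male dogs, three per group. Dosed orally at 1 mg/kg or by intravenous infusion at 0.5 mg/kg. Vehicle was 5% DMSO + 5% Tween-80 in 90% saline, or 10% DMSO + 10% Tween-80 + 80% PEG400 for the reference drug. Foreleg blood samples were quantified by LC-MS. Parameters came from noncompartmental analysis of mean plasma concentrations.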

Series [13] can be described thus: Tmax in Beagle dog at 1 mg/kg, po. The format is ADME, organism-based, Canis lupus familiaris. Details: dose 1 mg/kg, route oral. Particulars: in vivo. The essentials:
as §3

Series [14] in a line: Elimination half life in Beagle dog at 1 mg/kg, po. Particulars: in vivo. Details: dose 1 mg/kg, route oral. It counts as ADME, organism-based, Canis lupus familiaris. The essentials: as §3
Series [15] can be described thus: Elimination half life in Beagle dog at 0.5 mg/kg, iv. The format is ADME, organism-based, Canis lupus familiaris. Details: dose 0.5 mg/kg, route intravenous. The note with it: in vivo. The essentials:
as §3

Series [16] can be described thus: AUC (0 to infinity) in Beagle dog at 1 mg/kg, po. The format is ADME, organism-based, Canis lupus familiaris. On the set-up: time infinity, dose 1 mg/kg, route oral. Particulars: plasma. In a few lines: as §3
Series [17] in a line: AUC (0 to infinity) in Beagle dog at 0.5 mg/kg, iv. The format is ADME, organism-based, Canis lupus familiaris. Details: time infinity, dose 0.5 mg/kg, route intravenous. The note with it: plasma. The essentials:
as §3

The nature of series [18]: Plasma clearance in Beagle dog at 0.5 mg/kg, iv. The format is ADME, organism-based, Canis lupus familiaris. On the set-up: dose 0.5 mg/kg, route intravenous. The essentials: as §3
Series [19] in a line: Volume of distribution at steady state in Beagle dog at 0.5 mg/kg, iv. The format is ADME, organism-based, Canis lupus familiaris. On the set-up: dose 0.5 mg/kg, route intravenous. The note with it: in vivo, read-out: Vdss. The essentials: as §3
Series [20] can be described thus: Oral bioavailability in Beagle dog at 1 mg/kg. The format is ADME, organism-based, Canis lupus familiaris. Particulars: in vivo. In a few lines: as §3
Series [21] has as its system Rattus norvegicus. The series can be described thus: Antithrombotic activity in rat model of FeCl3-induced venous thrombosis assessed as reduction in thrombus formation dosed orally 60 mins before thrombus formation. Particulars: po.
The subject of series [22] is Rattus norvegicus. The series is described as follows: Antithrombotic activity in rat model of arteriovenous shunt-induced thrombosis assessed as reduction in thrombus formation dosed orally 60 mins before shunt opening. The note with it: po.
The subject of series [23] is Rattus norvegicus. The series is described as follows: Induction of tail bleeding in rat assessed as prolongation of bleeding time dosed orally 60 mins before surgery. Particulars: in vivo, po, 1 h. It counts as organism-based. In a few lines: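 Anesthetized rats were dosed orally with compound suspended in 0.5% CMC-Na, or vehicle, 60 min before the tail was transected 4 mm from the tip. The tail was immersed vertically in saline at 37 °C. Bleeding time was taken as the point when flow ceased for >30 s, with a 30 min maximum.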

Data on one molecule can be found in ChEMBL document CHEMBL3351225, “Design, synthesis, and structure-activity and structure-pharmacokinetic relationship studies of novel [6,6,5] tricyclic fused oxazolidinones leading to the discovery of a potent, selective, and orally bioavailable FXa inhibitor” (J Med Chem, 2014).

For the molecule `O=C(NC[C@H]1CN(c2ccc(N3CCOCC3=O)cc2)C(=O)O1)c1ccc(Cl)s1` [RIVAROXABAN], the figures for the Activity in the series on Plasma [1] and in the series with Rattus norvegicus [23] were 0.4 µM and “Dose-dependent effect”, respectively. Also, the 2aPTT in the series with Plasma [2] amounted to 0.32 µM. Further, the Cmax in series [3] was found to be 850 ng/mL; in [12] it was 333 ng/mL. In addition, the Tmax in series [4] is 0.88 h; in [13], 0.7 h. Also, the half-life in series [5] was 1.27 h; in series [6], 2.9 h; in series [14] it was 1.8 h; in [15] it was 2.4 h. The AUC(0-inf) in series [7] worked out at 9980 ng·h/mL; in series [8], 2260 ng·h/mL; in series [16] it was 1000 ng·h/mL; in series [17], 916 ng·h/mL. In addition, the clearance in [9] was 5.05 mL/min/kg; in [18], 10 mL/min/kg. The Vd in series [10] was 0.19 L/kg; in series [19], 2.8 L/kg. The bioavailability in series [11] was 21.3%; in [20] it was 68%. Further, the median effective dose (ED50) was determined as 4.86 mg/kg in the series with Rattus norvegicus [21] and 3.72 mg/kg in the series on Rattus norvegicus [22].
